Screens deposited in PubChem BioAssay by The Scripps Research Institute Molecular Screening Center.
The list is not random: actives were taken first. Their share in the collection is about 3%.
5HT1E ag: 5-HT1E (human) receptor agonism; activation, % at 6 µM; 0.69% of 65,000 active; CHO 5-HT1E Ga15 NFAT-bla reporter, FRET; 0% DMSO wells, 100% control agonist wells;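 active = activation above a set limit, the screen-wide mean activation plus 3 SD, cut at about 8.5% in these data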
Target sequence (P28566 whole entry, looked up): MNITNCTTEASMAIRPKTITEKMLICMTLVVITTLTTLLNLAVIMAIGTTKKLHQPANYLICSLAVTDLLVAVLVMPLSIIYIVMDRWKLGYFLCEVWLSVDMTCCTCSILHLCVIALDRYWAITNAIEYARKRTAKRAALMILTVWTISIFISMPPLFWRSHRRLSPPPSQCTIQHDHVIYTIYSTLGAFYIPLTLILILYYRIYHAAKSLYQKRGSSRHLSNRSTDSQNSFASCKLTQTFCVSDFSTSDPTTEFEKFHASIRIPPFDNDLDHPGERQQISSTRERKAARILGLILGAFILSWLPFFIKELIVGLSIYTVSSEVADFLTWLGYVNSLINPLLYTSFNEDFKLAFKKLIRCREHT
S1P1 ag pot: S1P1 (human) agonism or agonism potentiation. P21453. AID 449. 0.57% of 56,000 active. S1P1 CRE-bla cells, forskolin, beta-lactamase FRET, potentiator mode; S1P1 agonist co-added at EC20, 2 nM; 100% = saturating reference agonist, 0% = basal. activation, % at 9.5 µM;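 active = activation above a cutoff set at the mean activation of all tested compounds plus 3 SD, cut at about 54% in these data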;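 also: forskolin at 4 µM as EC80 and the EC20 agonist is SEW2871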
HTR1A agonist: 5-HT1a (human) receptor agonism; P08908; CHO 5-HT1a Ga15 NFAT-bla reporter, FRET ratio; 0% basal, 100% maximal reference agonist; activation, % at 10 µM; 0.56% of 65,000 active; AID 567;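 active = activation above the screen-wide mean activation plus 3 SD, cut at about 19% in these data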
5HT1a antag: antagonists of human 5-HT1a serotonin receptor. CHO 5-HT1a Ga15 NFAT-bla reporter, antagonist mode. AID 612. P08908. inhibition, % at 10 µM. 0.68% of 62,000 active;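 active = inhibition above the mean of all tested compounds plus 3 SD, cut at about 43% in these data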;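 also: receptor stimulated by 5-CT agonist at 100 nM near EC80; beta-lactamase reporter measured by ratiometric fluorescence of a cleavable substrate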
HTR1E antagonist: 5-HT1E (human) receptor antagonism; P28566; CHO 5-HT1E Ga15 NFAT-bla reporter, FRET, antagonist; inhibition, % at 6 µM; 0.99% of 65,000 active; AID 571;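 active = inhibition above a set limit, the mean inhibition across every tested compound plus 3 SD, cut at about 29% in these data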;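 also: signal is the 460 over 535 nm emission ratio of beta-lactamase substrate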
S1P3 agonist: agonists of human S1P3 receptor; AID 373; S1P3 NFAT-BLA reporter cells, agonism, FRET ratio; relative to 1 µM S1P, basal subtracted; Q99500; 0.1% of 60,000 active; activation, % at 4.5 µM;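 active = activation above the screen-wide mean plus 3 SD, cut at about 4.5% in these data, passing the limit was not always enough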
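Benchmarks: high control 1 µM S1P / System: stable CHO line with human S1P3, Gα16, NFAT-BLA reporter / Dosing: single compound concentration, 4.5 µM final / Timing: 4 h compound at 37 °C, 2 h substrate at RT / Measured by: FRET β-lactamase substrate fluorescence, excitation 405 nm, 460/535 nm emission ratio, background-subtracted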
Of the large screens only hits and unclear results are named; the others gave an inactive call.

O=C(O)c1ccccc1C(=O)N1CC=C(c2ccccc2)CC1	5HT1E ag 12.0
O=C(Cn1c(C(=O)N2CCc3ccccc3C2)cc2sccc21)c1ccccc1	5HT1a antag 44
CCOC(=O)c1cc2c(ccn2C)n1Cc1ccccc1C	5HT1a antag 44
OCCSc1nc(-c2cccnc2)nc2ccccc12	none (no result: S1P1 ag pot, S1P3 agonist)
c1ccc2c(-c3nc(C4CCCCC4)no3)cc(-c3ccncc3)nc2c1	none
COC(=O)c1cnn2c(C)c(Cc3cccc(F)c3)c(C)nc12	HTR1E antagonist 30
O=S(=O)(NC1CC1)c1ccc(S(=O)(=O)N2CCCC3(CCCCC3)C2)cc1	HTR1E antagonist 29
COc1ccc(N2C(=O)CCC(C(=O)Nc3cccc(C)n3)C2c2ccc(OC)c(OC)c2)cc1 (configuration not stated)	HTR1A agonist 29 (no result: S1P1 ag pot, S1P3 agonist)
Cn1c(C(=O)N2CCCc3ccccc32)cc2sccc21	S1P1 ag pot 86
O=C1CN(C(=O)OCc2ccccc2)c2ccccc2N1	HTR1E antagonist 48 (no result: S1P1 ag pot, S1P3 agonist)
CCOC(=O)COc1cccc2c(=O)n(CC(=O)N3CCc4ccccc43)ccc12	none
Cc1ccc(Cn2c(Sc3nnc(C)s3)nc3c2c(=O)[nH]c(=O)n3C)cc1	HTR1E antagonist 40.6
CCOC(=O)C1=C(Cn2cnc3ccccc32)NC(=O)NC1c1cc(C)ccc1C (configuration not stated)	none
Cc1c(C(=O)NCCc2ccccc2)oc2ccc(S(=O)(=O)N3CCOCC3)cc12	none (no result: S1P1 ag pot, S1P3 agonist)
COc1ccc(NC(=O)CSc2nccn2-c2ccccc2)c(OC)c1	5HT1E ag 22
CC1CC(C)(C)Nc2ccc(OC(=O)c3ccco3)cc21 (configuration not stated)	5HT1a antag 51, HTR1E antagonist 40
CSc1nc2ccc(NC(=O)C3CC(=O)N(Cc4ccco4)C3)cc2s1 (configuration not stated)	none (no result: S1P1 ag pot, S1P3 agonist)
COc1ccc2[nH]cc(C(O)CN3CCN(c4ccccc4)CC3)c2c1 (configuration not stated)	none
CCCCN(CC)Cc1ccc(CNC(=O)Nc2ccc(OC)cc2OC)o1	5HT1E ag 52
CCC(c1nnnn1Cc1ccc(F)cc1)N1CCN(C2CCCCC2)CC1 (configuration not stated)	5HT1a antag 46.8
Nc1nc2ccc(OC(F)(F)F)cc2s1	HTR1A agonist 24 (no result: 5HT1a antag)
COc1cccc(CNC(=O)c2nnn(CC(=O)Nc3ccc(C)c(C)c3)c2N)c1	none (no result: S1P1 ag pot, S1P3 agonist)
COC(=O)c1cc2sc(Cl)cc2n1CC(=O)Nc1cccc(SC)c1	5HT1a antag 48.0
Cc1nn(-c2nc3ccccc3s2)c(N)c1-c1ccccc1	S1P1 ag pot 95
COc1cccc(-n2c(SC3CCOC3=O)nc3ccccc3c2=O)c1 (configuration not stated)	HTR1E antagonist 37.0
COC(=O)C1=C(N)Oc2cc(C)oc(=O)c2C1c1ccncc1 (configuration not stated)	none (no result: 5HT1a antag)
COc1ccc(CCNC(=O)C2CCCN(S(C)(=O)=O)C2)cc1OC (configuration not stated)	none (no result: S1P1 ag pot, S1P3 agonist)
O=C(Nc1ccc2c(c1)OCO2)N1CCN(C(=O)C2CCCO2)CC1 (configuration not stated)	none (no result: S1P1 ag pot)
C1CCC(c2nn3c(-c4n[nH]c5c4CCC5)nnc3s2)CC1	none
COC(=O)Cc1c(C)c2c(O)cc(C)cc2oc1=O	HTR1A agonist 133.6
COCCCNC(=O)CCn1c(=O)c2ccccc2n(CC(=O)Nc2c(C)cccc2C)c1=O	none
CCOC(=O)c1cc2sccc2n1CC(=O)c1ccc2c(c1)OCCO2	5HT1E ag 21.6
Cc1ccc2c(c1)NC(=O)C(CC(=O)NCCCN1CCN(c3cc(C)ccc3C)CC1)O2 (configuration not stated)	5HT1a antag 47.3
O=C(c1cc(-c2ccccc2)on1)N1CCN(C(=O)c2ccco2)CC1	none
COc1ccccc1-n1c(CNc2c(C)cccc2C)nnc1SCC(=O)N1CCOCC1	none
O=C(NCCc1ccccc1F)[C@@H]1CSC2c3ccccc3C(=O)N21 (some centres not stated)	none
N=c1sccn1CC(=O)Nc1cccc(Oc2ccccc2)c1	5HT1a antag 46.2
COc1ccc(/C=N\n2nnc3ccccc32)cc1	none
CC1=CCC2C(=O)N(c3ccc(C)c(Br)c3)C(=O)C2C1 (configuration not stated)	5HT1E ag 13.1
Cc1noc(C)c1CSc1nnc2c(C)cc3ccccc3n12	none
CC1CCN(C(=O)CN2C(=O)c3ccccc3S2(=O)=O)CC1	HTR1A agonist 38
COc1ccc(-c2nc(CS(=O)CC(=O)N3CCCC3)c(C)o2)cc1 (configuration not stated)	HTR1A agonist 100.9
CSc1nncn1/N=C/c1cc(Cl)ccc1F	none
O=S(=O)(NCc1cn2ccsc2n1)c1ccc(Oc2ccccc2)cc1	S1P1 ag pot 84
Cc1ccc(C2c3c(oc4ccccc4c3=O)C(=O)N2c2nnc(C)s2)o1 (configuration not stated)	none (no result: S1P1 ag pot)
O=C(NCCCN1CCCC1=O)c1cccc(C(F)(F)F)c1	none
Cc1csc(NC(=O)C(Cc2ccccc2)n2cccc2)n1 (configuration not stated)	S1P1 ag pot 81
O=C(NCCc1cn2ccccc2n1)C1CCCCC1	none
O=C(c1nc(-c2ccccc2)n(-c2ccccc2)n1)N1CCCCCC1	none
O=c1cc(-c2c(F)c(F)c(F)c(F)c2F)oc2c(F)c(F)c(F)c(F)c12	5HT1a antag 99, HTR1E antagonist 102 (no result: S1P1 ag pot, S1P3 agonist)
Cc1cccc(NC(=O)C2CCCN(C(=O)Nc3ccccc3)C2)c1C (configuration not stated)	5HT1E ag 87.7
Cc1c(C(=O)NC(C)CN2CCCCC2)oc2ccccc12 (configuration not stated)	none
Cc1cnc(C(=O)Nc2cccc3cccnc23)cn1	none
CCOC(=O)c1ccc(Oc2cc(C)nc(SC)n2)cc1	none
Fc1ccc2[nH]c3c(N4CCN(c5ccccc5)CC4)ncnc3c2c1	S1P1 ag pot 106 (no result: 5HT1a antag)
CC(C)(C)C1CCC2(CC1)C(C#N)=C(SCC(=O)Nc1ccccc1)NC(=O)C2C#N (configuration not stated)	S1P1 ag pot 79 (no result: 5HT1a antag)
O=C(O)CC1C(=O)NCCN1Cc1ccc(F)c(F)c1 (configuration not stated)	5HT1E ag 22
CCCSc1ccc2nc(NC(=O)OC)[nH]c2c1	HTR1E antagonist 42 (no result: 5HT1a antag)
Nc1cccc(-n2nncc2-c2ccc(Cl)cc2)c1	none (no result: S1P1 ag pot, S1P3 agonist)
COC(=O)c1sccc1NC(=O)c1ccc(Br)o1	none
O=C(NCCOc1nc(N2CCCCC2)nc(N2CCOCC2)n1)Nc1ccccc1	none (no result: S1P1 ag pot)
O=C(NCc1ccc(Cl)cc1)C1CCCN(S(=O)(=O)c2cnc[nH]2)C1 (configuration not stated)	none
CCCn1c(NC(=O)c2cccc(S(=O)(=O)N3CCCC3)c2)nc2ccccc21	S1P1 ag pot 74, 5HT1a antag 50
Cc1c(C(=O)N2CCc3ccccc32)oc2c1C(=O)CC(C)(C)C2	none
